Reference: ChEMBL document CHEMBL3286116, “Synthesis, biological evaluation and structure-activity correlation study of a series of imidazol-based compounds as Candida albicans inhibitors” (Eur J Med Chem, 2014)
In brackets after ≈: the same amount, converted by molar mass.

Columns and labels:
Candida parapsilosis [1] = assay: Antifungal activity against Candida parapsilosis DSM 11224 after 48 hrs by CLSI broth microdilution method; assay type: functional; details: Lodderomyces parapsilosis, DSM 11224, 48 h
Method in brief: (§1)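 Yeast CLSI broth microdilution (M27-A3). Compounds dissolved in DMSO at 100× the top test concentration, then diluted as serial two-fold dilutions in RPMI 1640 to final 0.125–64. Inoculum was 1.0–1.5 × 10^3 cells mL−1, incubated at 35 °C and read for growth at 48 h. MIC is the lowest concentration giving ≥50% growth inhibition versus growth control. Reported as the median of five replicates and as the geometric mean.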

[2] = test system: Trichophyton mentagrophytes; assay: Antifungal activity against Trichophyton mentagrophytes DSM 4870 after 72 hrs by CLSI broth microdilution method; assay type: functional; details: DSM 4870, 72 h
Method in brief: (§2)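 Dermatophytes tested by CLSI broth microdilution for filamentous fungi (M38-A2). Serial two-fold dilutions of DMSO-dissolved compound in RPMI 1640, final 0.125–64. Inoculum was 0.4–5 × 10^4 CFU mL−1, incubated at 35 °C and read at 72 h. MIC80 is the lowest concentration giving ≥80% growth inhibition versus growth control. Median of five replicates, plus geometric mean.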

Pichia kudriavzevii [3] = assay: Antifungal activity against Candida krusei PMC 0613 after 48 hrs by CLSI broth microdilution method; assay type: functional; details: PMC 0613, 48 h; method in brief: as §1
Nakaseomyces glabratus [4] = assay: Antifungal activity against Candida glabrata PMC 0850R after 48 hrs by CLSI broth microdilution method; assay type: functional; method in brief: as §1
Nakaseomyces glabratus [5] = assay: Antifungal activity against Candida glabrata PMC 0852R after 48 hrs by CLSI broth microdilution method; assay type: functional; method in brief: as §1
Nannizzia gypsea [6] = assay: Antifungal activity against Microsporum gypseum DSM 3824 after 72 hrs by CLSI broth microdilution method; assay type: functional; details: DSM 3824, 72 h; method in brief: as §2
[7] = test system: Trichophyton mentagrophytes; assay: Antifungal activity against Trichophyton mentagrophytes PMC 6509 after 72 hrs by CLSI broth microdilution method; assay type: functional; details: PMC 6509, 72 h; method in brief: as §2
Cryptococcus neoformans [8] = assay: Antifungal activity against Cryptococcus neoformans PMC 2123 after 72 hrs by CLSI broth microdilution method; assay type: functional; details: PMC 2123, 72 h
Method in brief: (§3)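 Cryptococcus neoformans tested by CLSI broth microdilution in RPMI 1640, with serial two-fold dilutions from DMSO stocks at 100× the top concentration, final 0.125–64. Inoculum was 1.0–1.5 × 10^3 cells mL−1 at 35 °C, with growth read at 72 h. MIC is the lowest concentration with ≥50% growth inhibition versus control. Median of five replicates, plus geometric mean.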

Cryptococcus neoformans [9] = assay: Antifungal activity against Cryptococcus neoformans PMC 2111 after 72 hrs by CLSI broth microdilution method; assay type: functional; details: PMC 2111, 72 h; method in brief: as §3
Candida parapsilosis [10] = assay: Antifungal activity against Candida parapsilosis ATCC 22019 after 48 hrs by CLSI broth microdilution method; assay type: functional; details: Lodderomyces parapsilosis, ATCC 22019, 48 h; method in brief: as §1
Candida albicans [11] = assay: Antifungal activity against Candida albicans PMC 1041R after 48 hrs by CLSI broth microdilution method; assay type: functional; method in brief: as §1
Cryptococcus neoformans [12] = assay: Antifungal activity against Cryptococcus neoformans DSM 11959 after 72 hrs by CLSI broth microdilution method; assay type: functional; details: DSM 11959, 72 h; method in brief: as §3
Cryptococcus neoformans [13] = assay: Antifungal activity against Cryptococcus neoformans PMC 2115 after 72 hrs by CLSI broth microdilution method; assay type: functional; details: PMC 2115, 72 h; method in brief: as §3
Nannizzia gypsea [14] = assay: Antifungal activity against Microsporum gypseum PMC 7331 after 72 hrs by CLSI broth microdilution method; assay type: functional; details: PMC 7331, 72 h; method in brief: as §2
Candida albicans [15] = assay: Antifungal activity against Candida albicans PMC 1040R after 48 hrs by CLSI broth microdilution method; assay type: functional; method in brief: as §1
Candida albicans [16] = assay: Antifungal activity against Candida albicans ATCC 90028 after 48 hrs by CLSI broth microdilution method; assay type: functional; details: ATCC 90028, 48 h; method in brief: as §1
Candida albicans [17] = assay: Antifungal activity against Candida albicans ATCC 76615 after 48 hrs by CLSI broth microdilution method; assay type: functional; details: ATCC 76615, 48 h; method in brief: as §1
Candida tropicalis [18] = assay: Antifungal activity against Candida tropicalis PMC 0910 after 48 hrs by CLSI broth microdilution method; assay type: functional; details: PMC 0910, 48 h; method in brief: as §1
[19] = test system: Trichophyton mentagrophytes; assay: Antifungal activity against Trichophyton mentagrophytes PMC 6531 after 72 hrs by CLSI broth microdilution method; assay type: functional; details: PMC 6531, 72 h; method in brief: as §2
[20] = test system: Trichophyton mentagrophytes; assay: Antifungal activity against Trichophyton mentagrophytes PMC 6552 after 72 hrs by CLSI broth microdilution method; assay type: functional; details: PMC 6552, 72 h; method in brief: as §2
[21] = Cytotoxicity against human A549 cells after 48 hrs by MTT assay; assay type: cell-based
Method in brief: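 A549 cells (ATCC CCL-185) seeded at 2 × 10^4/well in phenol-red-free RPMI 1640 with 10% FBS, L-glutamine, penicillin and streptomycin, at 37 °C and 5% CO2. Exposed 48 h to DMSO-dissolved compounds (final 16–256; at least five concentrations, triplicate). MTT added for 3–4 h, crystals solubilized, OD read at 570 nm. CC50 taken versus the DMSO control. Mean ± SD of two independent experiments.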

Cryptococcus neoformans [22] = assay: Antifungal activity against Cryptococcus neoformans PMC 2103 after 72 hrs by CLSI broth microdilution method; assay type: functional; details: PMC 2103, 72 h; method in brief: as §3
Cryptococcus neoformans [23] = assay: Antifungal activity against Cryptococcus neoformans PMC 2102 after 72 hrs by CLSI broth microdilution method; assay type: functional; details: PMC 2102, 72 h; method in brief: as §3
Candida albicans [24] = assay: Antifungal activity against Candida albicans ATCC 3153 after 48 hrs by CLSI broth microdilution method; assay type: functional; details: ATCC 3153, 48 h; method in brief: as §1
Candida albicans [25] = assay: Antifungal activity against Candida albicans PMC 1042R after 48 hrs by CLSI broth microdilution method; assay type: functional; method in brief: as §1
Nakaseomyces glabratus [26] = assay: Antifungal activity against Candida glabrata PMC 0807 after 48 hrs by CLSI broth microdilution method; assay type: functional; details: PMC 0807, 48 h; method in brief: as §1
Pichia kudriavzevii [27] = assay: Antifungal activity against Candida krusei DSM 6128 after 48 hrs by CLSI broth microdilution method; assay type: functional; details: DSM 6128, 48 h; method in brief: as §1
[28] = test system: Trichophyton mentagrophytes; assay: Antifungal activity against Trichophyton mentagrophytes PMC 6515 after 72 hrs by CLSI broth microdilution method; assay type: functional; details: PMC 6515, 72 h; method in brief: as §2
Candida albicans [29] = assay: Antifungal activity against Candida albicans ATCC 10261 after 48 hrs by CLSI broth microdilution method; assay type: functional; details: ATCC 10261, 48 h; method in brief: as §1
Candida tropicalis [30] = assay: Antifungal activity against Candida tropicalis DSM 11953 after 48 hrs by CLSI broth microdilution method; assay type: functional; details: DSM 11953, 48 h; method in brief: as §1
Candida albicans [31] = assay: Antifungal activity against Candida albicans ATCC 10231 after 48 hrs by CLSI broth microdilution method; assay type: functional; details: ATCC 10231, 48 h; method in brief: as §1
Candida albicans [32] = assay: Antifungal activity against Candida albicans PMC 1011 after 48 hrs by CLSI broth microdilution method; assay type: functional; details: PMC 1011, 48 h; method in brief: as §1
Nannizzia gypsea [33] = assay: Antifungal activity against Microsporum gypseum PMC 7303 after 72 hrs by CLSI broth microdilution method; assay type: functional; details: PMC 7303, 72 h; method in brief: as §2
[34] = test system: Trichophyton mentagrophytes; assay: Antifungal activity against Trichophyton mentagrophytes PMC 6503 after 72 hrs by CLSI broth microdilution method; assay type: functional; details: PMC 6503, 72 h; method in brief: as §2
Cryptococcus neoformans [35] = assay: Antifungal activity against Cryptococcus neoformans PMC 2136 after 72 hrs by CLSI broth microdilution method; assay type: functional; details: PMC 2136, 72 h; method in brief: as §3
Candida albicans [36] = assay: Antifungal activity against Candida albicans ATCC 20891 after 48 hrs by CLSI broth microdilution method; assay type: functional; details: ATCC 20891, 48 h; method in brief: as §1
Nakaseomyces glabratus [37] = assay: Antifungal activity against Candida glabrata PMC 0853R after 48 hrs by CLSI broth microdilution method; assay type: functional; method in brief: as §1
Candida albicans [38] = assay: Antifungal activity against Candida albicans ATCC 24433 after 48 hrs by CLSI broth microdilution method; assay type: functional; details: ATCC 24433, 48 h; method in brief: as §1
Nakaseomyces glabratus [39] = assay: Antifungal activity against Candida glabrata PMC 0805 after 48 hrs by CLSI broth microdilution method; assay type: functional; details: PMC 0805, 48 h; method in brief: as §1
Cryptococcus neoformans [40] = assay: Antifungal activity against Cryptococcus neoformans PMC 2107 after 72 hrs by CLSI broth microdilution method; assay type: functional; details: PMC 2107, 72 h; method in brief: as §3
Nakaseomyces glabratus [41] = assay: Antifungal activity against Candida glabrata PMC 0851R after 48 hrs by CLSI broth microdilution method; assay type: functional; method in brief: as §1

With `O=C(OC(Cn1ccnc1)c1ccc(Cl)cc1)N1CCN(c2ccc(Cl)cc2)CC1` (stereo unspecified) the MIC50 (Candida parapsilosis [1]) was 1 µg/mL (≈ 2.25 µM), the MIC80 [2] was 8 µg/mL (≈ 18 µM) and the MIC50 (Pichia kudriavzevii [3]) was 1 µg/mL (≈ 2.25 µM). For the same compound, the MIC50 (Nakaseomyces glabratus [4]) was 8 µg/mL (≈ 18 µM), the MIC50 (Nakaseomyces glabratus [5]) was 4 µg/mL (≈ 8.98 µM) and the MIC80 (Nannizzia gypsea [6]) was 8 µg/mL (≈ 18 µM). For the same compound, the MIC80 [7] was 8 µg/mL (≈ 18 µM), the MIC50 (Cryptococcus neoformans [8]) was 4 µg/mL (≈ 8.98 µM) and the MIC50 (Cryptococcus neoformans [9]) was 2 µg/mL (≈ 4.49 µM). It also gave an MIC50 (Candida parapsilosis [10]) of 1 µg/mL (≈ 2.25 µM), an MIC50 (Candida albicans [11]) of 8 µg/mL (≈ 18 µM) and an MIC50 (Cryptococcus neoformans [12]) of 2 µg/mL (≈ 4.49 µM). It also gave an MIC50 (Cryptococcus neoformans [13]) of 4 µg/mL (≈ 8.98 µM), an MIC80 (Nannizzia gypsea [14]) of 2 µg/mL (≈ 4.49 µM) and an MIC50 (Candida albicans [15]) of 32 µg/mL (≈ 71.9 µM). The MIC50 (Candida albicans [16]) was 0.5 µg/mL (≈ 1.12 µM), the MIC50 (Candida albicans [17]) was 2 µg/mL (≈ 4.49 µM) and the MIC50 (Candida tropicalis [18]) was 4 µg/mL (≈ 8.98 µM). It also gave an MIC80 [19] of 8 µg/mL (≈ 18 µM), an MIC80 [20] of 1 µg/mL (≈ 2.25 µM) and a CC50 at 48 h [21] of 82.2 µg/mL (≈ 185 µM). It also gave an MIC50 (Cryptococcus neoformans [22]) of 4 µg/mL (≈ 8.98 µM), an MIC50 (Cryptococcus neoformans [23]) of 4 µg/mL (≈ 8.98 µM) and an MIC50 (Candida albicans [24]) of 0.5 µg/mL (≈ 1.12 µM). For the same compound, the MIC50 (Candida albicans [25]) was 4 µg/mL (≈ 8.98 µM), the MIC50 (Nakaseomyces glabratus [26]) was 8 µg/mL (≈ 18 µM) and the MIC50 (Pichia kudriavzevii [27]) was 4 µg/mL (≈ 8.98 µM). The MIC80 [28] was 4 µg/mL (≈ 8.98 µM), the MIC50 (Candida albicans [29]) was 0.5 µg/mL (≈ 1.12 µM) and the MIC50 (Candida tropicalis [30]) was 4 µg/mL (≈ 8.98 µM). The MIC50 (Candida albicans [31]) was 0.5 µg/mL (≈ 1.12 µM), the MIC50 (Candida albicans [32]) was 0.25 µg/mL (≈ 0.561 µM) and the MIC80 (Nannizzia gypsea [33]) was 2 µg/mL (≈ 4.49 µM). For the same compound, the MIC80 [34] was 2 µg/mL (≈ 4.49 µM), the MIC50 (Cryptococcus neoformans [35]) was 4 µg/mL (≈ 8.98 µM) and the MIC50 (Candida albicans [36]) was 0.5 µg/mL (≈ 1.12 µM). It also gave an MIC50 (Nakaseomyces glabratus [37]) of 4 µg/mL (≈ 8.98 µM), an MIC50 (Candida albicans [38]) of 1 µg/mL (≈ 2.25 µM) and an MIC50 (Nakaseomyces glabratus [39]) of 1 µg/mL (≈ 2.25 µM). The MIC50 (Cryptococcus neoformans [40]) was 4 µg/mL (≈ 8.98 µM) and the MIC50 (Nakaseomyces glabratus [41]) was 8 µg/mL (≈ 18 µM).
